Experimental data taken from ChEMBL document CHEMBL1147748, “Overlapping, nonidentical binding sites of different classes of nonpeptide antagonists for the human gonadotropin-releasing hormone receptor” (J Med Chem, 2006).

Tests used:
[1] = molecular target: Gonadotropin-releasing hormone receptor (Homo sapiens, UniProt P30968, M24A); assay: Displacement of [125I]-His5, D-Tyr6]GnRH from mutant GnRHR, GnRHR M24A
Summary of the method: (§1)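 Human GnRH-R (wild type or site-directed point mutant) was transiently expressed in COS-7 cells by electroporation, with cells cultured 36-48 h before membranes were prepared. Membranes (5-20 µg per point) were incubated 2 h at room temperature with 0.3 nM tracer and varying competitor in HEPES pH 7.5, 150 mM NaCl, 0.1% BSA, then filtered and counted.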

[2] = molecular target: Gonadotropin-releasing hormone receptor (Homo sapiens, UniProt P30968, M24I); assay: Displacement of [125I]-His5, D-Tyr6]GnRH from mutant GnRHR, GnRHR M24I; summary of the method: as §1
Chain of Gonadotropin-releasing hormone receptor (Homo sapiens, UniProt P30968, M24I) (P30968 whole entry M24I): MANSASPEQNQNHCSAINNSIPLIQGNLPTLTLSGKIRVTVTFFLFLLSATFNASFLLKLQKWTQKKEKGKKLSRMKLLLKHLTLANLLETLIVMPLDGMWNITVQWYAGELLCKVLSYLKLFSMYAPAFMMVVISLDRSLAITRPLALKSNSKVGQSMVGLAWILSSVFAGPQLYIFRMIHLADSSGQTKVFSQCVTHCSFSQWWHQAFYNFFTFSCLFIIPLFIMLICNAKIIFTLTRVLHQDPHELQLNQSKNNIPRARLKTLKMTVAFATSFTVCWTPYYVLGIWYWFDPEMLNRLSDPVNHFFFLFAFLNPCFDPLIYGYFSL

[3] = molecular target: Gonadotropin-releasing hormone receptor (Homo sapiens, UniProt P30968, Q208D); assay: Displacement of [125I]-His5, D-Tyr6]GnRH from mutant GnRHR, GnRHR Q208D
Chain of Gonadotropin-releasing hormone receptor (Homo sapiens, UniProt P30968, Q208D) (P30968 whole entry Q208D): as the sequence (P30968 whole entry M24I) above, with I24M, Q208D counted along it

[4] = molecular target: Gonadotropin-releasing hormone receptor (Homo sapiens, UniProt P30968, Y290Q); assay: Displacement of [125I]-His5, D-Tyr6]GnRH from mutant GnRHR, GnRHR Y290Q
Chain of Gonadotropin-releasing hormone receptor (Homo sapiens, UniProt P30968, Y290Q) (P30968 whole entry Y290Q): as the sequence (P30968 whole entry M24I) above, with I24M, Y290Q counted along it

[5] = molecular target: Gonadotropin-releasing hormone receptor (Homo sapiens, UniProt P30968, D293N); assay: Displacement of [125I]-His5, D-Tyr6]GnRH from mutant GnRHR, GnRHR D293N; summary of the method: as §1
Chain of Gonadotropin-releasing hormone receptor (Homo sapiens, UniProt P30968, D293N) (P30968 whole entry D293N): as the sequence (P30968 whole entry M24I) above, with I24M, D293N counted along it

[6] = molecular target: Gonadotropin-releasing hormone receptor (Homo sapiens, UniProt P30968, N305D); assay: Displacement of [125I]-His5, D-Tyr6]GnRH from mutant GnRHR, GnRHR N305D; summary of the method: as §1
Chain of Gonadotropin-releasing hormone receptor (Homo sapiens, UniProt P30968, N305D) (P30968 whole entry N305D): as the sequence (P30968 whole entry M24I) above, with I24M, N305D counted along it

[7] = molecular target: Gonadotropin-releasing hormone receptor (Homo sapiens, UniProt P30968, Y283F); assay: Displacement of [125I]-His5, D-Tyr6]GnRH from mutant GnRHR, GnRHR Y283F
Chain of Gonadotropin-releasing hormone receptor (Homo sapiens, UniProt P30968, Y283F) (P30968 whole entry Y283F): as the sequence (P30968 whole entry M24I) above, with I24M, Y283F counted along it

[8] = molecular target: Gonadotropin-releasing hormone receptor (Homo sapiens, UniProt P30968, N315A); assay: Displacement of [125I]-His5, D-Tyr6]GnRH from mutant GnRHR, GnRHR N315A; summary of the method: as §1
Chain of Gonadotropin-releasing hormone receptor (Homo sapiens, UniProt P30968, N315A) (P30968 whole entry N315A): as the sequence (P30968 whole entry M24I) above, with I24M, N315A counted along it

[9] = molecular target: Gonadotropin-releasing hormone receptor (Homo sapiens, UniProt P30968, Y290F); assay: Displacement of [125I]-His5, D-Tyr6]GnRH from mutant GnRHR, GnRHR Y290F
Chain of Gonadotropin-releasing hormone receptor (Homo sapiens, UniProt P30968, Y290F) (P30968 whole entry Y290F): as the sequence (P30968 whole entry M24I) above, with I24M, Y290F counted along it

[10] = molecular target: Gonadotropin-releasing hormone receptor (Homo sapiens, UniProt P30968, L112F); assay: Displacement of [125I]-His5, D-Tyr6]GnRH from mutant GnRHR, GnRHR L112F; summary of the method: as §1
Chain of Gonadotropin-releasing hormone receptor (Homo sapiens, UniProt P30968, L112F) (P30968 whole entry L112F): as the sequence (P30968 whole entry M24I) above, with I24M, L112F counted along it

[11] = molecular target: Gonadotropin-releasing hormone receptor (Homo sapiens, UniProt P30968, N315D); assay: Displacement of [125I]-His5, D-Tyr6]GnRH from mutant GnRHR, GnRHR N315D; summary of the method: as §1
Chain of Gonadotropin-releasing hormone receptor (Homo sapiens, UniProt P30968, N315D) (P30968 whole entry N315D): as the sequence (P30968 whole entry M24I) above, with I24M, N315D counted along it

Chain of Gonadotropin-releasing hormone receptor (Homo sapiens, UniProt P30968, M24A) (P30968 whole entry M24A): as the sequence (P30968 whole entry M24I) above, with I24A counted along it

Row | IC50 [1] [nM] | IC50 [2] [nM] | IC50 [3] [nM] | IC50 [4] [nM] | IC50 [5] [nM] | IC50 [6] [nM] | IC50 [7] [nM] | IC50 [8] [nM] | IC50 [9] [nM] | IC50 [10] [nM] | IC50 [11] [nM] | SMILES
1 | 17.9 | 23.2 | 16.2 | 229 | 32.6 | 46.5 | 108 | 47.1 | 39.6 | 29.5 | 49.3 | COc1c(C)cc(-c2[nH]c3ccc(C(C)(C)C(=O)N(CC(C)C)CC(C)C)cc3c2[C@H](C)CNCCc2ccccc2)cc1C
2 | 5.9 | 2.2 | 10.1 | 192 | 4.7 | 41.1 | 316 | 0.8 | 48.8 | 2.7 | 1.5 | CC(C)C[C@H](NC(=O)[C@@H](Cc1ccc(O)cc1)NC(=O)[C@H](Cc1c[nH]cn1)NC(=O)[C@H](CO)NC(=O)[C@H](Cc1c[nH]c2ccccc12)NC(=O)[C@H](Cc1c[nH]cn1)NC(=O)[C@@H]1CCC(=O)N1)C(=O)N[C@@H](CCCN=C(N)N)C(=O)N1CCC[C@H]1C(=O)NCC(N)=O
